# Experimental data published in ChEMBL document CHEMBL1143199, “Discovery and SAR of hydrazide antagonists of the pituitary adenylate cyclase-activating polypeptide (PACAP) receptor type 1 (PAC1-R)” (Bioorg Med Chem Lett, 2008).
# The source made the active and inactive calls. The rule behind the calls is not given here.
# Biological target: T1, Pituitary adenylate cyclase-activating polypeptide type I receptor (Homo sapiens, UniProt P41586)
# Test: Displacement of [125I]PACAP27 from PAC1R expressed in HEK293f cells
# Format: cell-based
# Conditions: not given
# Summary of the method: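 Membranes from HEK293f cells expressing PAC1R (5 lg protein) incubated with 0.2 nM ¹²⁵I-PACAP27 in 50 mM Tris–HCl pH 7.4, 5 mM MgCl₂, 20 min at 37 °C; nonspecific binding with 300 nM unlabeled PACAP38. Terminated by filtration through PEI-soaked GF/B filters, three ice-cold buffer washes, radioactivity counted; Ki reported.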
SMILES,Ki [nM],Activity
COc1cc(/C=N/NC(=O)c2ccc(O)c(Cl)c2)ccc1OCc1cccc(C(F)(F)F)c1,404,
O=C(N/N=C/c1ccc(OCc2ccccc2)cc1)c1ccc(O)c(Cl)c1,522,
O=C(N/N=C/c1ccc(OCc2cccc(C(F)(F)F)c2)cc1)c1ccc(O)c(Cl)c1,537,
CC(=O)Nc1ccc(COc2ccc(/C=N/NC(=O)c3ccc(O)c(Cl)c3)cc2)cc1,,inactive
O=C(N/N=C/c1cccc2c1ccn2Cc1cccc(C(F)(F)F)c1)c1ccc(O)c(Cl)c1,85,
O=C(N/N=C/c1cccc(COc2ccc(C(F)(F)F)cc2)c1)c1ccc(O)c(Cl)c1,241,
O=C(N/N=C/c1cccc(COc2cccc(C(F)(F)F)c2)c1)c1ccc(O)c(Cl)c1,274,
O=C(N/N=C/c1cccc(OCc2cccc(C(F)(F)F)c2)c1)c1ccc(O)c(Cl)c1,554,
COc1cc(/C=N/NC(=O)c2ccc(O)c(Cl)c2)cc(OCc2c(C)c(C)cc(C)c2C)c1OC,167,

# Next, values leading:
Ki [nM],Activity,SMILES
185,,COc1cc(/C=N/NC(=O)c2ccc(O)c(Cl)c2)cc(OC)c1OCc1ccccc1
152,,COc1cc(/C=N/NC(=O)c2ccc(O)c(Cl)c2)cc(OCc2ccc(C(C)C)cc2)c1OC
,inactive,COc1cc(/C=N/NC(=O)c2ccc(O)c(Cl)c2)ccc1OCc1ccc(C(C)C)cc1
,inactive,COc1cc(-c2nnc(-c3ccc(O)c(Cl)c3)o2)cc(OC)c1OCc1ccc(C(C)C)cc1
,inactive,COc1cc(/C=N/NC(=O)c2cccc(Cl)c2)cc(OC)c1OCc1ccc(C(C)C)cc1
204,,COc1cc(/C=N/NC(=O)c2ccc(O)c(Cl)c2)cc(OC)c1OCc1cccc(C(F)(F)F)c1
,inactive,COc1cc(-c2nnc(-c3ccc(O)c(Cl)c3)s2)cc(OC)c1OCc1ccc(C(C)C)cc1
,inactive,COc1cc(/C=N/NC(=O)c2ccc3[nH]ncc3c2)cc(OC)c1OCc1ccc(C(C)C)cc1
,inactive,COc1cc(/C=N/NC(=O)c2ccc(O)c(Cl)c2)cc(OCc2cccc(C(F)(F)F)c2)c1OC
140,,COc1cc(/C=N/NC(=O)c2ccc(O)c(Cl)c2)cc(OC)c1OCc1ccc(C(F)(F)F)cc1
56,,COc1cc(/C=N/NC(=O)c2ccc(O)c(Cl)c2)cc(OC)c1OCc1ccc(C(C)C)cc1

# Biological target: T2, Pituitary adenylate cyclase-activating polypeptide type I receptor (Rattus norvegicus) (UniProt P32215)
# T2 sequence (whole entry): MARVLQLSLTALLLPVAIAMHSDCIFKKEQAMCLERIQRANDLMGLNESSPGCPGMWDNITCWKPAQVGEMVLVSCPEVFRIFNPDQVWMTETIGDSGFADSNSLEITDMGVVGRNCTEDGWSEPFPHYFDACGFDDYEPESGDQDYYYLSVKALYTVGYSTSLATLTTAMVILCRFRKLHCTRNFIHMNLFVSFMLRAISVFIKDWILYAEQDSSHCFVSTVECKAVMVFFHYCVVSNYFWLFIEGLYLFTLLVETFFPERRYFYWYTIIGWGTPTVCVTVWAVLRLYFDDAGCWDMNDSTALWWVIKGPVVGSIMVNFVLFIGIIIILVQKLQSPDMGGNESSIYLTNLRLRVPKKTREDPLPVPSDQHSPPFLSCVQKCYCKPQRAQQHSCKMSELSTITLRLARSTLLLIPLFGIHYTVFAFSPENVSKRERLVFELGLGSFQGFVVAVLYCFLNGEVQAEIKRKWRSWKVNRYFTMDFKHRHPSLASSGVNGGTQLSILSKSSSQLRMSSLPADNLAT
# Test: Antagonist activity at PAC1R in rat AR42J cells assessed as PACAP-induced calcium mobilization by FLIPR assay
# Format: functional, cell-based
# Conditions: AR-42J
# Summary of the method: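 Cells loaded with Fluo-4AM for 2 h, preincubated with compounds 30 min at room temperature, then challenged with 2 nM PACAP-27; intracellular calcium changes monitored by FLIPR; Kb calculated.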
row,Kb [nM],SMILES
1,200,COc1cc(/C=N/NC(=O)c2ccc(O)c(Cl)c2)cc(OC)c1OCc1ccc(C(C)C)cc1

# Biological target: T1, Pituitary adenylate cyclase-activating polypeptide type I receptor
# Test: Displacement of [125I]PACAP27 from PAC1R expressed in HEK293f cells at 3 uM
# Format: cell-based
# Conditions: not given
# Target sequence in this assay (P41586 21-468 limits assumed): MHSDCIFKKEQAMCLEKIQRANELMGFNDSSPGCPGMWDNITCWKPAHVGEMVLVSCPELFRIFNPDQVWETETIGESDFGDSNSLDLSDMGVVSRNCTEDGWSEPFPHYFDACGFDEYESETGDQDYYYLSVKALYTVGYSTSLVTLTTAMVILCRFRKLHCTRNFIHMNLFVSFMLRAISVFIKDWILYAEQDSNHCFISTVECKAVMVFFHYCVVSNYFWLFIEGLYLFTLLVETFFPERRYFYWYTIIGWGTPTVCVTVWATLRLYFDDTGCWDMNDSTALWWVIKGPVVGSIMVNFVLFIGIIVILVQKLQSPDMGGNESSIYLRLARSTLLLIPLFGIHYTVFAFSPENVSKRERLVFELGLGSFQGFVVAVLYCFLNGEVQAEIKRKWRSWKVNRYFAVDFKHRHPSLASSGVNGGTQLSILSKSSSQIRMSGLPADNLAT
row,SMILES,Activity [%]
1,COc1cc(/C=N/NC(=O)c2ccc(O)c(Cl)c2)ccc1OCc1ccc(C(F)(F)F)cc1,50
2,O=C(N/N=C/c1ccc(COc2ccccc2)cc1)c1ccc(O)c(Cl)c1,41
3,O=C(N/N=C/c1cccc2c1ccn2Cc1ccc(OCc2ccccc2)cc1)c1ccc(O)c(Cl)c1,51
4,O=C(N/N=C/c1ccc(OCc2ccc(C(F)(F)F)cc2)cc1)c1ccc(O)c(Cl)c1,43
5,O=C(N/N=C/c1cccc2c1ccn2Cc1ccccc1)c1ccc(O)c(Cl)c1,55

# Second part, the compound after the results:
row,Activity [%],SMILES
1,46,COc1cc(CNNC(=O)c2ccc(O)c(Cl)c2)cc(OC)c1OCc1ccc(C(C)C)cc1
2,34,COc1cc(/C=N/NC(=O)c2ccc(O)c(Cl)c2)ccc1OCc1ccc(NC(C)=O)cc1
3,36,CNC(=O)c1ccc(COc2ccc(/C=N/NC(=O)c3ccc(O)c(Cl)c3)cc2OC)cc1
4,43,COc1cc(/C=N/NC(=O)c2ccc(O)c(Cl)c2)cc(OC)c1OCc1ccc(NC(C)=O)cc1
5,22,COc1cc(/C=N/NC(=O)c2ccc(O)cc2)cc(OC)c1OCc1ccc(C(C)C)cc1
6,44,COc1cc(C(=O)N/N=C/c2cc(OC)c(OCc3ccc(C(C)C)cc3)c(OC)c2)ccc1O
7,40,COc1cc(C(=O)NNC(=O)c2ccc(O)c(Cl)c2)cc(OC)c1OCc1ccc(C(C)C)cc1
